Measurements as given in ChEMBL document CHEMBL5625169, “Development of novel PEX5-PEX14 protein-protein interaction (PPI) inhibitors based on an oxopiperazine template” (Eur J Med Chem, 2023).

Tests used:
[1] = biological target: CREB-binding protein/Histone acetyltransferase p300 (Homo sapiens, UniProt Q09472+Q92793); assay: Binding affinity to p300-CBP (unknown origin) protein protein interaction assessed as dissociation constant by tryptophan fluorescence assay
[2] = Inhibition of Trypanosoma brucei biotinylated PEX5 /N-terminal His-tagged PEX14 (19 to 84 residues) protein-protein interaction expressed in Escherichia coli BL21 assessed as inhibition constant by AlphaScreen assay
In short: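 TbPEX14 N-terminal domain (aa 19–84) expressed from pETM-11 in E. coli BL21, Ni-NTA then gel filtration in PBS. AlphaScreen competition with serial inhibitor dilution, other components held constant, quadruplicate. Ki = EC50/(1+[LT]/KdL*T), apparent Kd measured for each condition.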

[3] = system: Trypanosoma brucei; assay: Antitrypanosomal activity against blood stream form of Trypanosoma brucei Lister 427 MITat 1.2 assessed as parasite growth inhibition incubated for 66 hrs by resazurin dye based assay; type: functional, organism-based; settings: Lister 427 MITat 1.2, 66 h
In short: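 Bloodstream-form Lister 427 (MITat 1.2) parasites maintained in HMI-11 with 10% FBS at 37 °C, 5% CO2. Twofold serial dilutions, 10 per row, in quadruplicate. Final 2×10^3 parasites/mL, 66 h, then resazurin added and incubated to 72 h. Fluorescence read at ex 530/em 585 nm, background subtracted, untreated wells taken as 100% survival. EC50 from sigmoidal dose-response fit.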

[4] = system: HepG2; assay: Cytotoxicity against human HepG2 cells assessed as reduction in cell viability incubated for 66 hrs by resazurin staining based analysis; type: functional; settings: HepG2, 66 h
In short: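 HepG2 cells seeded at 5000 per well and grown overnight at 37 °C, 5% CO2. Compounds tested in triplicate at 100 to 3.125 µM (twofold dilutions); hygromycin B as cytotoxic control. After 66 h, resazurin added and plates incubated a further 6 h. Fluorescence background-subtracted and normalised to untreated cells; EC50 from sigmoidal dose-response fit.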

[5] = Selectivity index, ratio of EC50 for cytotoxicity against human HepG2 cells assessed as reduction in cell viability to EC50 for antitrypanosomal activity against blood stream form of Trypanosoma brucei Lister 427 MITat 1.2 assessed as parasite growth inhibition; type: toxicity, cell-based; settings: read-out: Ratio EC50
In short: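 Ratio of HepG2 EC50 (µM) to T. b. brucei EC50. Parasites: bloodstream form, 2×10^3/mL, 66 h plus resazurin to 72 h, quadruplicate.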

[6] = biological target: Tumour suppressor p53/oncoprotein Mdm2 (Homo sapiens, UniProt P04637+Q00987); assay: Binding affinity to MDM2-p53 (unknown origin) protein protein interaction assessed as dissociation constant by fluorescence polarization assay
Tumour suppressor p53/oncoprotein Mdm2, sequence (P04637 whole entry): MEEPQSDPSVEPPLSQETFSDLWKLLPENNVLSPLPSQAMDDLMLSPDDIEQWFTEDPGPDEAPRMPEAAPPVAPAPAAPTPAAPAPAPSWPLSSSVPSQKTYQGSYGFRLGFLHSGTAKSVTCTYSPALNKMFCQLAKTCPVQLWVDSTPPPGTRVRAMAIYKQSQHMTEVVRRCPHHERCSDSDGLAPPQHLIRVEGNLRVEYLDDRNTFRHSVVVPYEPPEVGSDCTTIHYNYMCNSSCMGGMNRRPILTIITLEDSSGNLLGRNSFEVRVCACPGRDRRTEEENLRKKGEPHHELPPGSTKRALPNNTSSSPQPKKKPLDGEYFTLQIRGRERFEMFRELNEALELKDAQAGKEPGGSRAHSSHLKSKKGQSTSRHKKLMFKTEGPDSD
Tumour suppressor p53/oncoprotein Mdm2, sequence (Q00987 whole entry): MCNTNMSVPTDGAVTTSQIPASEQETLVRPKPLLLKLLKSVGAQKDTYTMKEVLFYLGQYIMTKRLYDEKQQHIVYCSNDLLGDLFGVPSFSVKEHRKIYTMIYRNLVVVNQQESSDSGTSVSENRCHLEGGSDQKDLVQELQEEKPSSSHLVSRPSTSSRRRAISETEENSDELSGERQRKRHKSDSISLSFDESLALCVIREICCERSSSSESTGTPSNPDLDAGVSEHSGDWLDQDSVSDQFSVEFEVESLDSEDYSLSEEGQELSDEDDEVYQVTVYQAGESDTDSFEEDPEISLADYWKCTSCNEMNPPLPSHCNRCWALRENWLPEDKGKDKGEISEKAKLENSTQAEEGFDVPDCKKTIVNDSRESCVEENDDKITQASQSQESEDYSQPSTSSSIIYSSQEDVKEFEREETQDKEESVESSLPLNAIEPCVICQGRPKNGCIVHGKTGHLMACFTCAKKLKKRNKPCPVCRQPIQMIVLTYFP

| SMILES | Kd [1] [µM] | Ki [2] [µM] | EC50 [3] [µM] | EC50 [4] [µM] | selectivity ratio [5] | Kd [6] [µM] |
| --- | --- | --- | --- | --- | --- | --- |
| CC(C)C[C@@H]1NCCN([C@@H](CC(C)C)C(=O)N2CCN([C@@H](CCC(N)=O)C(N)=O)C(=O)[C@@H]2C)C1=O | 0.53 |  |  |  |  |  |
| COC(=O)[C@H](Cc1c[nH]c2ccccc12)N1CC(=O)N[C@H](C(=O)NCc2cccc3ccccc23)C1 |  | 77 | 10 | 33 | 3.2 |  |
| COC(=O)[C@H](Cc1ccccc1)N1CC(=O)N[C@@H](Cc2c[nH]c3ccccc23)C1=O |  | > 1000 | 29 | 24 | < 1 |  |
| COC(=O)[C@H](Cc1ccccc1)N1CCN[C@@H](Cc2c[nH]c3ccccc23)C1=O |  | 265 | 43 | > 100 | > 2.3 |  |
| COC(=O)[C@H](Cc1c[nH]c2ccccc12)N1CC(=O)N[C@@H](Cc2c[nH]c3ccccc23)C1 |  | 27 | 5 | 17 | 3.6 |  |
| COC(=O)[C@H](Cc1c[nH]c2ccccc12)N1CCN[C@@H](Cc2c[nH]c3ccccc23)C1=O |  | 133 | 30 | > 100 | > 3.4 |  |
| O=C1CN(CCc2c[nH]c3ccccc23)C[C@H](Cc2c[nH]c3ccccc23)N1 |  | 41 | 7 | 12 | 1.7 |  |
| COC(=O)[C@H](Cc1c[nH]c2ccccc12)N1CC(=O)N[C@H](C(=O)NCc2ccccc2)C1 |  | 494 | > 100 | > 100 |  |  |
| COC(=O)[C@H](Cc1c[nH]c2ccccc12)N1C[C@H](Cc2c[nH]c3ccccc23)NC(=O)C1=O |  | 75 | 29 | > 100 | > 3.4 |  |
| NC(=O)[C@H](Cc1c[nH]c2ccccc12)N1CCN[C@@H](Cc2c[nH]c3ccccc23)C1=O |  | 288 | > 100 | > 100 |  |  |
| O=C1CN(C(=O)Cc2c[nH]c3ccccc23)C[C@H](Cc2c[nH]c3ccccc23)N1 |  | 195 | > 100 | > 100 |  |  |
| COC(=O)[C@H](Cc1ccccc1)N1CC(=O)N[C@@H](Cc2c[nH]c3ccccc23)C1 |  | 73 | 13 | 56 | 4.3 |  |
| O=C1CN([C@H](CO)Cc2c[nH]c3ccccc23)C[C@H](Cc2c[nH]c3ccccc23)N1 |  | 48 | 14 | 24 | 1.7 |  |
| COC(=O)[C@H](Cc1c[nH]c2ccccc12)N1CCN(C(C)=O)[C@@H](Cc2c[nH]c3ccccc23)C1=O |  | 542 | > 100 | > 100 |  |  |
| CC(=O)OC[C@H](Cc1c[nH]c2ccccc12)N1CC(=O)N[C@@H](Cc2c[nH]c3ccccc23)C1 |  | 58 | 13 | 29 | 1.8 |  |
| COC(=O)[C@H](Cc1c[nH]c2ccccc12)N1CCCN[C@@H](Cc2c[nH]c3ccccc23)C1=O |  | 53 | 5 | 21 | 4.2 |  |
| CC(C)C[C@@H](C(N)=O)N1CCN(C(=O)[C@H](Cc2c[nH]c3ccccc23)N2CCN[C@@H](Cc3ccccc3)C2=O)[C@@H](Cc2ccccc2)C1=O |  |  |  |  |  | 2.9 |
| NC(=O)[C@H](Cc1ccccc1)N1CC(=O)N[C@@H](Cc2c[nH]c3ccccc23)C1=O |  | > 1000 | > 100 | > 100 |  |  |
